Screening results deposited in PubChem by Broad Institute.
MLL AF4-AF9 inh: inhibitors of human MLL-AF4/AF9 interaction. P42568. AlphaScreen, biotin-AF4 peptide binding to FLAG-AF9. inhibition, % at 10 µM. 0.47% of 350,000 active. AID 651704;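 active = every replicate reaching a set inhibition limit, whatever the replicate mean, cut at about 25% in these data; inconclusive = mean inhibition reaches that limit but some replicates miss it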
Target sequence (P42568 whole entry, looked up): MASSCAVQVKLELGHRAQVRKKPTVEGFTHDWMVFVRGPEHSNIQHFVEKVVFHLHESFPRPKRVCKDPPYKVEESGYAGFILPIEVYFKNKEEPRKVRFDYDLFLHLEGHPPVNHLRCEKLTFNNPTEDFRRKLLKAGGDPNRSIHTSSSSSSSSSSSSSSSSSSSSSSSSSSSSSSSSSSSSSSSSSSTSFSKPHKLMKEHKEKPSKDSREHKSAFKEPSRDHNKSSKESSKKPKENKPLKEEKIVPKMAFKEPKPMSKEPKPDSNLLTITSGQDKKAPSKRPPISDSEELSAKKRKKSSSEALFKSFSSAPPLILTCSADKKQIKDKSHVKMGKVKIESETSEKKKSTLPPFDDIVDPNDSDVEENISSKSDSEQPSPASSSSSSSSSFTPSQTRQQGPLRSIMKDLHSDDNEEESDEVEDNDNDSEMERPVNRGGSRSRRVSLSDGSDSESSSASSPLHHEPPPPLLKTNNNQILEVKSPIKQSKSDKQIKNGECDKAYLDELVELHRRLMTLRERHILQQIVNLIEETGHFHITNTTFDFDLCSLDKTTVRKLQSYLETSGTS
DENV2 CPE rescue: DENV2-induced cell death inhibition; 1.7% of 350,000 active; CPE inhibition, % at 9.99 µM; DENV2-infected cells, cytopathic effect rescue, plate reader; AID 651640; in the data active = CPE inhibition above about 20%, passing the limit was not always enough; inconclusive = no clear call, values can overlap the other calls; tested in BHK-21 cells
SIRT5 block: sirtuin-5 (human) deacylase inhibition; Purified SirT5, succinyl-peptide AMC, trypsin-coupled fluorescence; inhibition, % at 15 µM; 1.1% of 330,000 active; in the data active = inhibition above about 15%; inconclusive = no clear call, values can overlap the other calls
CaV13 FRET inh: Disruptors of the CACNA1D IQ motif to Ca2+-dependent inactivation inhibitor domain association, primary screening, Förster resonance energy transfer in intact living … | AID 743397 | 0.098% of 340,000 active | HEK cells, CFP/YFP FRET ICDI-IQ, plate reader, 10 min; percent FRET-ratio fall versus neutral wells | inhibition, % at 12.3 µM;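 active = mean replicate inhibition of at least 30% and at least 1% of replicates passing that level; inconclusive = only one of the two criteria is met; inactive = neither criterion is met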
S100A4 inh HTS: S100A4-myosin IIA interaction inhibition. P26447. S100A4/TAMRA-MyoIIA peptide fluorescence polarization. inhibition, % at 10.7 µM. 0.14% of 360,000 active. AID 652163;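 active = mean inhibition of at least 70% across replicates, with every replicate also reaching that level; inconclusive = mean inhibition reaches 70% but some replicates fall short; inactive = mean inhibition below 70%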
Target sequence (P26447 whole entry, looked up): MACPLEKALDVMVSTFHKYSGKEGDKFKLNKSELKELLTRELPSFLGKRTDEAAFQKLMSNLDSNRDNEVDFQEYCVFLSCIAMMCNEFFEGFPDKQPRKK
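Test system – S100A4 monomer (human) · Compound – single-point compound testing · Schedule – 5 min incubation before reading · Probe or stimulus – TAMRA-labelled myosin IIA heavy-chain peptide probe, 5 nM · Benchmarks – neutral control DMSO, positive control TFP · Medium – Calcium-containing HEPES buffer, pH 7.2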
Hits are given with their value. Hits are enriched below; roughly 2.7% of the tested compounds scored in any of these assays.

`COC(=O)[C@]12C[C@H](CC(=O)NCc3cccc(C(F)(F)F)c3)C(=O)N(Cc3ccc4c(c3)OCO4)C1=C[C@H](C(C)(C)C)O[C@@H]2C` gave MLL AF4-AF9 inh inactive, DENV2 CPE rescue inactive, CaV13 FRET inh inactive and S100A4 inh HTS inactive.
`CCN(CC(=O)NCc1cccs1)C(=O)/C=C/c1ccc(OC)cc1OC` gave MLL AF4-AF9 inh inactive, DENV2 CPE rescue 30.4, SIRT5 block inactive, CaV13 FRET inh inactive and S100A4 inh HTS inactive.
Screening Cc1sc(N/N=C/c2ccco2)nc1-c1ccccc1 returned MLL AF4-AF9 inh 25, DENV2 CPE rescue inactive, SIRT5 block inactive, CaV13 FRET inh inactive and S100A4 inh HTS inactive.
For COc1ccc(C)cc1NC(=O)C(c1ccccc1)N1CCN(CC(=O)N2CCOCC2)CC1 (configuration not stated) the results were MLL AF4-AF9 inh inactive, DENV2 CPE rescue 28, SIRT5 block inactive, CaV13 FRET inh inactive and S100A4 inh HTS inactive.
Cc1noc(C)c1NC(=O)Nc1ccc2c(c1)CC(=O)N([C@H](C)CO)C[C@H](C)[C@H](CN(C)C(=O)Nc1ccccc1)O2 was read as MLL AF4-AF9 inh inactive, DENV2 CPE rescue 20, SIRT5 block inactive and S100A4 inh HTS inactive.
Cc1ccccc1CNC(=O)c1ccccc1NS(C)(=O)=O was read as MLL AF4-AF9 inh inactive, DENV2 CPE rescue inactive, SIRT5 block 27.0, CaV13 FRET inh inactive and S100A4 inh HTS inactive.
`CCCC(=O)Nc1ccc2c(c1)OC[C@H](C)N(Cc1ccccc1)C[C@H](C)[C@H](OC)CN(C)C2=O` gave MLL AF4-AF9 inh inactive, DENV2 CPE rescue inactive, SIRT5 block inactive and S100A4 inh HTS inactive.
O[C@@H]1CN(CC2CCCCC2)[C@@H](c2ccccc2)C[C@H]1n1cc(C2CC2)nn1 was read as MLL AF4-AF9 inh inactive, DENV2 CPE rescue inactive, SIRT5 block inactive, CaV13 FRET inh inactive and S100A4 inh HTS inactive.
`CC(C)c1cn(CC[C@@H]2CC[C@H](NC(=O)C3CCOCC3)[C@H](CO)O2)nn1` gave MLL AF4-AF9 inh inactive, DENV2 CPE rescue 31, SIRT5 block inactive and S100A4 inh HTS inactive.
For C[C@H](CO)N1C[C@H](C)[C@@H](CN(C)Cc2ccc(C(F)(F)F)cc2)Oc2ccc(NS(=O)(=O)c3ccc(F)cc3)cc2CC1=O the results were MLL AF4-AF9 inh inactive, DENV2 CPE rescue inactive, SIRT5 block 35 and S100A4 inh HTS inactive.
`C[C@@H]1CN([C@@H](C)CO)C(=O)c2cc(NC(=O)Nc3ccc4c(c3)OCO4)ccc2O[C@@H](C)CCCCO[C@H]1CN(C)C(=O)CCCN(C)C` gave DENV2 CPE rescue inactive.
For Nc1nc(-c2cc(O)ccc2[N+](=O)[O-])cc(-c2ccccc2)c1[N+](=O)[O-] the results were MLL AF4-AF9 inh inactive, DENV2 CPE rescue inactive, SIRT5 block inactive, CaV13 FRET inh active and S100A4 inh HTS inactive.
Screening Cc1c(C(=O)OCC(O)=C(C#N)c2nc3ccccc3[nH]2)oc2ccc(Br)cc12 returned MLL AF4-AF9 inh inactive, DENV2 CPE rescue inactive, SIRT5 block 30, CaV13 FRET inh inactive and S100A4 inh HTS inactive.
`CN1C(=O)c2cc(NC(=O)C3CCOCC3)ccc2OC[C@H]2O[C@@H](CC(=O)O)CC[C@H]21` gave S100A4 inh HTS inactive.
Screening O=C(Nc1ccc2nc3n(c(=O)c2c1)CCCC3)c1cccc(F)c1 returned MLL AF4-AF9 inh inactive, DENV2 CPE rescue inactive, SIRT5 block inactive, CaV13 FRET inh inactive and S100A4 inh HTS inactive.
`C[C@@H]1CN([C@@H](C)CO)C(=O)Cc2cc(NC(=O)Nc3cccc4ccccc34)ccc2O[C@H]1CN(C)Cc1ccccc1` gave MLL AF4-AF9 inh inactive, DENV2 CPE rescue 20.4, SIRT5 block inactive and S100A4 inh HTS inactive.
For CN1c2ccc(Br)cc2[C@H]2[C@H](CCN2S(=O)(=O)c2cccc(F)c2)[C@H]1CO the results were MLL AF4-AF9 inh inactive, DENV2 CPE rescue 118 and S100A4 inh HTS inactive.
O=c1oc2ccccc2c(O)c1CN1CCCCC1 was read as CaV13 FRET inh inactive.
CCS(=O)(=O)Nc1ccc2c(c1)C(=O)N(C)[C@@H]1CC[C@@H](CC(=O)NC)O[C@@H]1CO2 was read as MLL AF4-AF9 inh inactive, DENV2 CPE rescue inactive, SIRT5 block inactive and S100A4 inh HTS inactive.
Screening O=C(C[C@H]1CC[C@H]2[C@@H](COC[C@@H](O)CN2S(=O)(=O)c2ccc(F)cc2)O1)NCC1CCCCC1 returned MLL AF4-AF9 inh inactive, DENV2 CPE rescue inactive, SIRT5 block inactive and S100A4 inh HTS inactive.
For Cc1ccc(C(=O)OCC(=O)NCCN2C(=O)CSC2=O)cc1[N+](=O)[O-] the results were MLL AF4-AF9 inh inactive, DENV2 CPE rescue inactive, SIRT5 block inactive, CaV13 FRET inh inactive and S100A4 inh HTS inactive.
`COc1ccc(C(=O)Nc2ccnn2C2CCN(C(=O)c3cnsn3)CC2)cc1` gave MLL AF4-AF9 inh inactive, DENV2 CPE rescue 40, SIRT5 block inactive, CaV13 FRET inh inactive and S100A4 inh HTS inactive.
`Cc1cccc(-c2ccc([C@H]3[C@@H](CO)N4CCCCN(C(=O)c5ccncc5)C[C@H]34)cc2)c1` gave MLL AF4-AF9 inh inactive, DENV2 CPE rescue 20.4, SIRT5 block inactive and S100A4 inh HTS inactive.
For C[C@@H]1CCCCO[C@@H](CN(C)C(=O)Nc2cccc3ccccc23)[C@@H](C)CN([C@H](C)CO)C(=O)c2cc(NS(=O)(=O)c3ccc(F)cc3)ccc2O1 the results were MLL AF4-AF9 inh inactive, DENV2 CPE rescue inconclusive, SIRT5 block inactive and S100A4 inh HTS inactive.
Screening COc1ccc(NC(=O)Nc2ccc3c(c2)C(=O)N([C@@H](C)CO)C[C@@H](C)[C@H](CN(C)S(=O)(=O)c2ccccc2)OCCCC[C@@H](C)O3)cc1 returned MLL AF4-AF9 inh inactive, DENV2 CPE rescue inactive, SIRT5 block 15 and S100A4 inh HTS inactive.
`CCCCC(=O)NC(c1ccc(N(C)C)cc1)c1ccc2cccnc2c1O` (configuration not stated) gave MLL AF4-AF9 inh 57, DENV2 CPE rescue inactive, SIRT5 block inactive, CaV13 FRET inh inactive and S100A4 inh HTS inactive.
`COC(=O)[C@@]12CCCN1[C@H](c1ccc(-c3cccc(Cl)c3)cc1)[C@H]1C(=O)N(C)C(=O)[C@H]12` gave MLL AF4-AF9 inh inactive, DENV2 CPE rescue inactive, SIRT5 block inactive, CaV13 FRET inh inactive and S100A4 inh HTS inactive.
For O=C(Nc1ccccc1F)N[C@H]1CC[C@H](CCNS(=O)(=O)c2ccc(Cl)cc2)O[C@@H]1CO the results were MLL AF4-AF9 inh inactive, DENV2 CPE rescue inactive, SIRT5 block inactive and S100A4 inh HTS inactive.
